Assay results published in ChEMBL document CHEMBL4699390, “Chromone and donepezil hybrids as new multipotent cholinesterase and monoamine oxidase inhibitors for the potential treatment of Alzheimer''s disease” (RSC Med Chem, 2020).
Calls of active or inactive are those of the source. The rule behind the calls is not given here.

Tests used:
[1] = species: Homo sapiens; test: Selectivity for recombinant human MAO-B over recombinant human MAO-A
[2] = biological target: Acetylcholinesterase (Electrophorus electricus, UniProt O42275); test: Inhibition of electric eel AChE using acetylthiocholine iodide as substrate preincubated with enzyme for 6 mins followed by substrate addition and measured for 180 secs by Ellman's method
Acetylcholinesterase, sequence (O42275 whole entry): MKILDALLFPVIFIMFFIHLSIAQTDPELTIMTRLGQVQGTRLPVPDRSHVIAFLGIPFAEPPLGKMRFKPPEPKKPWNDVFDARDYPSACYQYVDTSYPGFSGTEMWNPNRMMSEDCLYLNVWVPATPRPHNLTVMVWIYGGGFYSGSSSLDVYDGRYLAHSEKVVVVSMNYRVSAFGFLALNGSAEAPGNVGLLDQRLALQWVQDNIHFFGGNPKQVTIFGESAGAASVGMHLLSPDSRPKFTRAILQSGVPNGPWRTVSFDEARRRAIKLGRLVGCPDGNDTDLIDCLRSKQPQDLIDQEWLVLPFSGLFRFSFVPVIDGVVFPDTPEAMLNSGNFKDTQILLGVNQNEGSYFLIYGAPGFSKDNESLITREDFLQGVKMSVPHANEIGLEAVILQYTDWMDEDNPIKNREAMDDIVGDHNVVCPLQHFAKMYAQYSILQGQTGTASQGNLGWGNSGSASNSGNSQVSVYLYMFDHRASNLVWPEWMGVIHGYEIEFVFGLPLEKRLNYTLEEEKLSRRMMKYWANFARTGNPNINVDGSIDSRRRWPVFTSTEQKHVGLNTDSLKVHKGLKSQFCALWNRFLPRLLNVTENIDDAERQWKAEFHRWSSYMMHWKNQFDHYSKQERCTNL

[3] = Selectivity index, ratio of IC50 for equine serum BuChE to IC50 for electric eel AChE by Ellman's method
[4] = biological target: Cholinesterase (Equus caballus, UniProt P81908); test: Inhibition of equine serum BuChE using butyrylthiocholine iodide as substrate preincubated with enzyme for 6 mins followed by substrate addition and measured for 180 secs by Ellman's method
Cholinesterase, sequence (P81908 whole entry): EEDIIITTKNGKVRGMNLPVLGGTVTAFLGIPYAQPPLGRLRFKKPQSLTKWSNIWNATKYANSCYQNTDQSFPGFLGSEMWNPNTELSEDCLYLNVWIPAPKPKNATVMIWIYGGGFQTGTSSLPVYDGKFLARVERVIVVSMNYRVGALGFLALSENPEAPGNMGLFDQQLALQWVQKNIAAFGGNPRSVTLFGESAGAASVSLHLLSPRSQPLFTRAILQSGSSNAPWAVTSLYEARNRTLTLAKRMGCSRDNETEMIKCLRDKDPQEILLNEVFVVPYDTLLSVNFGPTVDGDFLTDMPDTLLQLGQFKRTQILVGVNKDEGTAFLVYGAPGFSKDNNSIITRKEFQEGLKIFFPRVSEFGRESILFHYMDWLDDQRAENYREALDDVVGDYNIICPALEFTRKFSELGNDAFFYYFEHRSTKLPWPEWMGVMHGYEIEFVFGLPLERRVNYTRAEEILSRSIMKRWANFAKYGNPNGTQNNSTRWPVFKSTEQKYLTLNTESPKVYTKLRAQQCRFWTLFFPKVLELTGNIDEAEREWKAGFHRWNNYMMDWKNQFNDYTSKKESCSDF
Outline: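 Ellman assay. Enzyme at 0.12 U/mL in 50 mM Tris-HCl pH 8.0 with 0.1% w/v BSA, plus 1.5 mM DTNB, preincubated with compound (0.001-100 μM, diluted from DMSO stock into Tris buffer with MgCl₂/NaCl) at 37 °C for 6 min. Then 15 mM butyrylthiocholine iodide was added, and absorbance at 405 nm was read at 0, 60, 120 and 180 s. IC50 from nonlinear regression of log concentration-response curves; at least three experiments in triplicate.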

[5] = biological target: T1, Amine oxidase [flavin-containing] B (Homo sapiens, UniProt P27338)
T1 sequence (P27338 whole entry): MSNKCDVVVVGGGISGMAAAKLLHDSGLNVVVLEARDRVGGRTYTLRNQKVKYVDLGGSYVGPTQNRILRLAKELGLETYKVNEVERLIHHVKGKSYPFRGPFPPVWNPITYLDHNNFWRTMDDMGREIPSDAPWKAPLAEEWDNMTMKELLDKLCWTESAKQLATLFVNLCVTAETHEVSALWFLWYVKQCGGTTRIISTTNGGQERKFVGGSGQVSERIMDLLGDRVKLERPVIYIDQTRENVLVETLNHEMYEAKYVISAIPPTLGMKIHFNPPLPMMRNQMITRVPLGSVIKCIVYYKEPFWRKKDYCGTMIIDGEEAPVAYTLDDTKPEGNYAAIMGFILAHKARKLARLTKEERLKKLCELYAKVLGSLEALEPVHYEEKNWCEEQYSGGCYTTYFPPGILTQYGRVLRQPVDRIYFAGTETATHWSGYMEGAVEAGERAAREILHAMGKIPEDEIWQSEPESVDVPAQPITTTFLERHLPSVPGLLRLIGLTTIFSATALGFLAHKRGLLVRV

[6] = biological target: T2, Amine oxidase [flavin-containing] A (Homo sapiens, UniProt P21397); test: Inhibition of recombinant human MAO- A using p-tyramine as substrate at 100 uM preincubated with enzyme for 15 mins followed incubation with substrate for 20 mins by Amplex red reagent based fluorescence based analysis relative to control; details: time 35 min
T2 sequence (P21397 whole entry): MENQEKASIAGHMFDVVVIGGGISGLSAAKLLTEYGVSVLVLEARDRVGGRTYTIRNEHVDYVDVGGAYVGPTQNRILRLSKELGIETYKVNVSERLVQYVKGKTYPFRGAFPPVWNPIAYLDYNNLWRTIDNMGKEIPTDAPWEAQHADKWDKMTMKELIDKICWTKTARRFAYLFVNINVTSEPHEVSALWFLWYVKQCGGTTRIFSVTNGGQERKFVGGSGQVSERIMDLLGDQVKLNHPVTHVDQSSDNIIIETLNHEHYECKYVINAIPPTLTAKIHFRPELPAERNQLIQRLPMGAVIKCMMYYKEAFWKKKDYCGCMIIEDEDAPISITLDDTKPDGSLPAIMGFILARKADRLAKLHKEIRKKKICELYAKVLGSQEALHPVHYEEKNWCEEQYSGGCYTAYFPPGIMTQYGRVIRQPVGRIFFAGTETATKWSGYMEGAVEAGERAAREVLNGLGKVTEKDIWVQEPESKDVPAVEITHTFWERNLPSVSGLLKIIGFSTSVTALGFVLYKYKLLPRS
Outline: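 Human MAO-A (1.1 µg protein, activity set to oxidize 165 pmol p-tyramine/min) was preincubated with compound in 0.05 M potassium phosphate pH 7.4 at 37 °C for 15 min in the dark. The reaction was started with 2 mM p-tyramine, 2 U/mL HRP and 200 µM Amplex Red for 20 min at 37 °C. Fluorescence was read at ex 545/em 590 nm, and inhibition was calculated against the uninhibited control after background subtraction.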

[7] = in vitro; details: PAMPA
[8] = biological target: Cholinesterase (Equus caballus) (UniProt P81908); test: Competitive inhibition of equine serum BuChE […] using varying concentrations of butyrylthiocholine iodide as substrate at 2.6 to 10.5 uM by Lineweaver-burk plot analysis; details: dose microM 2.6-10.5
Cholinesterase (Equus caballus), sequence (P81908 whole entry): as the sequence (P81908 whole entry) above

[9] = biological target: T2, Amine oxidase [flavin-containing] A; test: Inhibition of recombinant human MAO- A using p-tyramine as substrate preincubated with enzyme for 15 mins followed incubation with substrate for 20 mins by Amplex red reagent based fluorescence based analysis
[10] = test system: PC-12; test: Cytotoxicity against rat PC12 cells assessed as cell viability at 1 to 50 uM measured after 24 hrs by MTT assay; format: cell-based; details: pc-12, 24 h, dose 1-50 µM
Outline: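 PC12 cells were grown at 37 °C, 5% CO₂ in DMEM with 10% bovine calf serum and penicillin/streptomycin, then seeded at 10,000 cells/well. At the required confluence they were switched to serum-free medium with compound for 24 h. Viability was read by MTT (4 h at 37 °C), with formazan dissolved in DMSO.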

[11] = biological target: T1, Amine oxidase [flavin-containing] B; test: Competitive inhibition of recombinant human MAO-B using varying concentration of p-tyramine as substrate at 0.13 to 0.54 uM by Lineweaver-burk plot analysis; details: dose 0.13-0.54 µM
Outline: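 Preincubation-free kinetic run with human MAO-B: initial oxidation rates of p-tyramine measured at six substrate concentrations without inhibitor and with three inhibitor concentrations (0.54, 0.27, 0.13 μM). Activity was read by the Amplex Red/horseradish peroxidase fluorescence method. Plots were fitted by weighted least-squares analysis, assuming the variance of v is a constant percentage of v.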

[12] = biological target: Acetylcholinesterase (Electrophorus electricus) (UniProt O42275); test: Mixed-type inhibition of electric eel AChE using varying concentration of acetylthiocholine iodide as substrate at 0.185 to 0.74 uM by Lineweaver-burk plot analysis; details: dose microM 0.185-0.74
Acetylcholinesterase (Electrophorus electricus), sequence (O42275 24-633 limits assumed): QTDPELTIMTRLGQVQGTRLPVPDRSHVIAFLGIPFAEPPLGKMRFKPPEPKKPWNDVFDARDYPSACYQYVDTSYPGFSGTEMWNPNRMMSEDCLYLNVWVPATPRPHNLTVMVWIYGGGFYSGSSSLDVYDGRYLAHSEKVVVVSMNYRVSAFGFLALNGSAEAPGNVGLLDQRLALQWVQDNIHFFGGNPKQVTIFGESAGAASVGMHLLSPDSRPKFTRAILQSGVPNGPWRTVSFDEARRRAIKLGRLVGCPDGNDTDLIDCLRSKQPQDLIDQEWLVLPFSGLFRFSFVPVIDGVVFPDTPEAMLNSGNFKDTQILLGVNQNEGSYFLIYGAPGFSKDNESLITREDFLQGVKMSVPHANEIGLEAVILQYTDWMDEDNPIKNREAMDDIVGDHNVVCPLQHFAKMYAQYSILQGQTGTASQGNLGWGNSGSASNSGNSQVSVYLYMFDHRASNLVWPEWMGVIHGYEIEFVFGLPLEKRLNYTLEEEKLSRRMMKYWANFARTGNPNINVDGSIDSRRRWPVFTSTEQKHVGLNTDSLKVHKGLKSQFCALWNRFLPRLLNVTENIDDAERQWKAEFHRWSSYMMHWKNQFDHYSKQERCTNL

COc1ccc2c(=O)c(C(=O)NC3CCN(Cc4ccccc4)CC3)coc2c1
Selectivity ratio [1]: > 3.5 | IC50 [2]: 1.58 µM | Ratio IC50 [3]: 6.2 | IC50 [4]: 9.78 µM | IC50 [5]: 28.6 µM | inhibition at 100 µM [6]: 37.4%

COc1ccc2occ(C(=O)NC3CCN(Cc4ccccc4)CC3)c(=O)c2c1
Selectivity ratio [1]: > 2.1 | IC50 [2]: 10.1 µM | Ratio IC50 [3]: 2.4 | IC50 [4]: 24.4 µM | IC50 [5]: 46.3 µM | inhibition at 100 µM [6]: 7.5%

O=C(NC1CCN(Cc2ccccc2)CC1)c1coc2ccccc2c1=O
Selectivity ratio [1]: < 5.6 | IC50 [2]: 2.96 µM | Papp at 16 h [7]: 15.6 ×10⁻⁶ cm/s | Ratio IC50 [3]: 6.3 | IC50 [4]: 18.7 µM | IC50 [5]: 17.7 µM | inhibition at 100 µM [6]: 63.8%

COc1ccc2c(=O)c(C(=O)NCCC3CCN(Cc4ccccc4)CC3)coc2c1
Selectivity ratio [1]: > 3.2 | IC50 [2]: 0.145 µM | Ratio IC50 [3]: 3.7 | IC50 [4]: 0.52 µM | IC50 [5]: 30.9 µM | inhibition at 100 µM [6]: 32.4%

O=C(NCCC1CCN(Cc2ccccc2)CC1)c1coc2ccc(OCc3ccccc3)cc2c1=O
inhibition [8]: Active | Selectivity ratio [1]: 247 | IC50 [2]: 0.37 µM | Papp at 16 h [7]: 5.4 ×10⁻⁶ cm/s | Ratio IC50 [3]: 14.2 | IC50 [9]: 67.2 µM | Activity [10]: Non-Toxic | IC50 [4]: 5.24 µM | IC50 [5]: 0.272 µM | inhibition (INH) [11]: Active | inhibition [12]: Active

Cc1ccc2occ(C(=O)NCCC3CCN(Cc4ccccc4)CC3)c(=O)c2c1
Selectivity ratio [1]: > 1.9 | IC50 [2]: 0.11 µM | Ratio IC50 [3]: 8.3 | IC50 [4]: 0.91 µM | IC50 [5]: 52.5 µM | inhibition at 100 µM [6]: 30.6%

Cc1ccc2occ(C(=O)NC3CCN(Cc4ccccc4)CC3)c(=O)c2c1
Selectivity ratio [1]: > 5.1 | IC50 [2]: 1.74 µM | Ratio IC50 [3]: 8.8 | IC50 [4]: 15.3 µM | IC50 [5]: 19.5 µM | inhibition at 100 µM [6]: 48.1%

O=C(NCCC1CCN(Cc2ccccc2)CC1)c1coc2ccc(Br)cc2c1=O
Selectivity ratio [1]: > 3.8 | IC50 [2]: 0.104 µM | Ratio IC50 [3]: 11.3 | IC50 [4]: 1.17 µM | IC50 [5]: 26.1 µM | inhibition at 100 µM [6]: 48.2%

O=C(NC1CCN(Cc2ccccc2)CC1)c1cc(=O)c2ccccc2o1
Selectivity ratio [1]: > 3.1 | IC50 [2]: 5.69 µM | Ratio IC50 [3]: 7.6 | IC50 [4]: 27.9 µM | IC50 [5]: 33.3 µM | inhibition at 100 µM [6]: 29.7%

O=C(NC1CCN(Cc2ccccc2)CC1)c1coc2ccc(OCc3ccccc3)cc2c1=O
Selectivity ratio [1]: 211 | IC50 [2]: 1.85 µM | Papp at 16 h [7]: 4.6 ×10⁻⁶ cm/s | Ratio IC50 [3]: 6.7 | IC50 [9]: 11.6 µM | Activity [10]: Non-Toxic | IC50 [4]: 12.4 µM | IC50 [5]: 0.035 µM

COc1ccc2occ(C(=O)NCCC3CCN(Cc4ccccc4)CC3)c(=O)c2c1
Selectivity ratio [1]: < 8.9 | IC50 [2]: 0.033 µM | Papp at 16 h [7]: 16.7 ×10⁻⁶ cm/s | Ratio IC50 [3]: 13.7 | Activity [10]: Non-Toxic | IC50 [4]: 0.45 µM | IC50 [5]: 11.2 µM | inhibition at 100 µM [6]: 72.4%

O=C(NCCC1CCN(Cc2ccccc2)CC1)c1coc2cc(Br)ccc2c1=O
Selectivity ratio [1]: > 3.4 | IC50 [2]: 0.154 µM | Ratio IC50 [3]: 11.9 | IC50 [4]: 1.24 µM | IC50 [5]: 29.5 µM | inhibition at 100 µM [6]: 30.3%

O=C(NCCC1CCN(Cc2ccccc2)CC1)c1coc2ccccc2c1=O
Selectivity ratio [1]: < 2.8 | IC50 [2]: 0.069 µM | Ratio IC50 [3]: 8.7 | IC50 [4]: 0.6 µM | IC50 [5]: 35.3 µM | inhibition at 100 µM [6]: 68.6%

O=C(NC1CCN(Cc2ccccc2)CC1)c1coc2cc(Br)ccc2c1=O
Selectivity ratio [1]: > 5.1 | IC50 [2]: 9.23 µM | Ratio IC50 [3]: 1.2 | IC50 [4]: 18.2 µM | IC50 [5]: 19.7 µM | inhibition at 100 µM [6]: 31.6%

O=C(NC1CCN(Cc2ccccc2)CC1)c1coc2ccc(Br)cc2c1=O
Selectivity ratio [1]: > 4.4 | IC50 [2]: 1.57 µM | Ratio IC50 [3]: 6.1 | IC50 [4]: 9.45 µM | IC50 [5]: 22.8 µM | inhibition at 100 µM [6]: 35.5%

O=C(NCCC1CCN(Cc2ccccc2)CC1)c1cc(=O)c2ccccc2o1
Selectivity ratio [1]: > 4.9 | IC50 [2]: 0.31 µM | Ratio IC50 [3]: 4.9 | IC50 [4]: 1.54 µM | IC50 [5]: 20 µM | inhibition at 100 µM [6]: 29.5%
